Compound activity as filed in PubChem BioAssay.
PLC-beta3 inh: human PLC-beta3 inhibitors, primary screen, biochemical, fluorescence | 1-phosphatidylinositol 4,5-bisphosphate phosphodiesterase beta-3 (Homo sapiens), Q01970 | Purified PLC-beta3, fluorogenic substrate | inhibition, % at 12.2 µM | 370,000 tested, 0.18% active; in the data active = inhibition above about 11%;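 note: 0% = median of compound wells on plate and 100% = full blocker control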
Target sequence (Q01970 whole entry, looked up): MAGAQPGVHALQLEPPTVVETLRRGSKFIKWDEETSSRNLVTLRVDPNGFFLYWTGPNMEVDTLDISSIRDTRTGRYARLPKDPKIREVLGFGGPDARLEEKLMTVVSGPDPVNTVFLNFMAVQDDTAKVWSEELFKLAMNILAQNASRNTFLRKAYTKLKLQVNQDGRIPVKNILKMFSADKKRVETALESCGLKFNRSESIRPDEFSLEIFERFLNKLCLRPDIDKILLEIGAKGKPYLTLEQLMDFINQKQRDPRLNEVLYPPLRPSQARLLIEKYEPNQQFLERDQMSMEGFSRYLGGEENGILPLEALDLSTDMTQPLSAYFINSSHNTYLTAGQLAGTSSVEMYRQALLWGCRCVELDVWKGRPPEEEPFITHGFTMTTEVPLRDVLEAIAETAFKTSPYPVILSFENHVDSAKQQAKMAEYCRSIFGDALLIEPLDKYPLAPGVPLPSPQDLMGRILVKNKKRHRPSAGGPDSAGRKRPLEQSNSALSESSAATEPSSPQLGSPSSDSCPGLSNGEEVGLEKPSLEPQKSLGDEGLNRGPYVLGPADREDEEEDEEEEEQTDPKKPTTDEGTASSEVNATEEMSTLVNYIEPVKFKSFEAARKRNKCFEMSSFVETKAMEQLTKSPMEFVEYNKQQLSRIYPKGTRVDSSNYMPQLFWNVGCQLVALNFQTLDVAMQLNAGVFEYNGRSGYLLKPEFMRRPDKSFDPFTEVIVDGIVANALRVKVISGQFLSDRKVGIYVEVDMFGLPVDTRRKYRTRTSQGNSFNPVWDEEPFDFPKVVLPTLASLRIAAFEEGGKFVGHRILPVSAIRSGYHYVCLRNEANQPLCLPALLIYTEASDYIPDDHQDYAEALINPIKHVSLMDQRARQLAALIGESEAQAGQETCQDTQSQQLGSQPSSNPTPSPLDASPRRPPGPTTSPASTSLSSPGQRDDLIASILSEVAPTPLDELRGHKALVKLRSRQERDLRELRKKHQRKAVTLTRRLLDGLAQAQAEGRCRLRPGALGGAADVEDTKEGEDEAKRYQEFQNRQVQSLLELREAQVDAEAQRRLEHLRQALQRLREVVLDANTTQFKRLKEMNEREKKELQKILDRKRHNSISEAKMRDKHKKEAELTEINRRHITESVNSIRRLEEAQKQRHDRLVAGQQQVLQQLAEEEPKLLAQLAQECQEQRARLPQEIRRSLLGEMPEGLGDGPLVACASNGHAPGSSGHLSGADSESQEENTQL
sPLA2-III inh: human group III sPLA2 inhibitors, primary screen, biochemical, QFRET, BODIPY PC-A2 liposome substrate | Group 3 secretory phospholipase A2 (Homo sapiens), Q9NZ20 | QFRET BODIPY PC-A2 liposome hydrolysis, fluorescence | inhibition, % at 12.2 µM | 370,000 tested, 0.56% active | AID 743126, 2013;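 active = inhibition above mean plus 3 SD of compounds lying within the high and low control bounds, cut at about 19% in these data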;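 note: 0% = median of test compound wells and 100% = no enzyme DMSO wells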
Tb MetRS inh: T. brucei MetRS inhibitors, primary screen, biochemical, luminescence; methionyl-tRNA synthetase (Trypanosoma brucei brucei); purified T. brucei MetRS, ATP depletion, Kinase-Glo luminescence; inhibition, % at 11.9 µM; 360,000 tested, 0.4% active;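 active = inhibition above a per-plate cutoff of the control wells' mean inhibition plus 3 SD, cut at about 5.5% in these data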;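 note: 0% = DMSO wells median and 100% = median of wells with control inhibitor compound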
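Test system – parasite MetRS enzyme · Reagent – substrates ATP, L-methionine and bulk Escherichia coli tRNA · Doses – 11.9 µM compound single dose, 0.9% DMSO · Times – 15 min enzyme-compound preincubation, 2 h reaction, 10 min detection, 25 °C · Signal – Kinase-Glo luminescence, ATP depletion format · Controls – DMSO-only wells as low control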
DAGLB inh: DAGLB lipase inhibitors, primary screen, biochemical, fluorescence, HTS. Diacylglycerol lipase-beta (Homo sapiens), Q8NCG7. HEK293T DAGLB membrane lysate, EnzChek fluorogenic substrate. 340,000 tested, 0.059% active. inhibition, % at 5.17 µM; in the data active = inhibition above about 34%;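 note: 0% = enzyme with vehicle and 100% = wells lacking enzyme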
PLC-gamma1 inh: PLC-gamma1 enzyme inhibitors, primary screen, biochemical, fluorescence, purified enzyme; fluorogenic substrate; inhibition, % at 12.2 µM; 370,000 tested, 0.84% active; in the data active = inhibition above about 9.5%
Tb MetRS conf: T. brucei MetRS inhibitors, confirmation, biochemical, luminescence; inhibition, % at 11.9 µM; T. brucei MetRS enzyme, luminescence (ATP depletion); shares compounds with Tb MetRS inh; 1,400 tested, 93% active; in the data active = inhibition above about 7%
Jurkat tox: Jurkat T cell cytotoxicity, cytotoxicity control for T. brucei MetRS inhibitor project, luminescence, high throughput; inhibition, % at 8.3 µM; shares compounds with Tb MetRS inh; Jurkat cells viability, ATP luminescence; 1,400 tested, 12% active; in the data active = inhibition above about 15%;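 note: 0% = vehicle and 100% = reference inhibitor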
Tb MetRS inh FP: T. brucei MetRS inhibitors, orthogonal assay for T. brucei MetRS inhibitor project, biochemical, fluorescence polarization | shares compounds with Tb MetRS inh | purified T. brucei MetRS | inhibition, % at 11.9 µM | 1,400 tested, 44% active; in the data active = inhibition above about 17%;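 note: 0% = vehicle wells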
The depositor's hits bear a star; i = inactive; · = no result given. Most compounds without a hit are left out; they make up all but 1.9% or so of the library.

SMILES | PLC-beta3 inh | sPLA2-III inh | Tb MetRS inh | DAGLB inh | PLC-gamma1 inh | Tb MetRS conf | Jurkat tox | Tb MetRS inh FP
Cc1ccc(-c2csc(NC(=O)CSc3nnc4c(n3)[nH]c3ccccc34)n2)cc1 | -4.3 | -3.6 | 7.7* | 3.4 | 0.8 | 15.5* | 18.4* | 9.1
COc1ccc2c(CC(=O)OCC(=O)Nc3ccc(C)cc3)coc2c1 | -13.4 | -13.4 | 9.8* | -1.9 | -11.0 | 25.3* | 4.0 | 8.5
Cc1cccc(NC(=S)NNC(=O)CCn2nc(C)c([N+](=O)[O-])c2C)c1 | 4.2 | 16.7 | -1.4 | 1.0 | -0.8 | · | · | ·
O=C(NCc1cc(Cl)cc(Cl)c1)c1csc([C@@H]2C[C@H](O)[C@@H](CO)O2)n1 | -3.0 | 6.2 | 22.2* | · | -1.5 | 59.8* | -2.0 | 34.6*
C=CCc1cccc(CNc2nc3ccccc3n2C)c1O | -3.6 | -4.4 | 28.1* | -3.9 | 2.2 | 46.0* | -1.3 | 25.7*
CCOC(=O)NN1C(=O)c2ccccc2NC1C (stereo not given) | i | -2.3 | -0.6 | -1.1 | -478.2 | · | · | ·
O=C1CC(SCc2nc3ccccc3[nH]2)C(=O)N1c1ccc(Cl)cc1 (stereo not given) | -112.2 | -11.1 | 5.7* | -1.1 | -106.1 | 5.7* | -2.4 | 0.1
C/C(=N\Nc1nc2ccccc2[nH]1)c1ccc2c(c1)OCO2 | -4.0 | 2.0 | 7.3* | -1.5 | -5.6 | 8.8* | 0.1 | 18.2*
CCc1cccc(NC(=O)Cn2cc(C=O)c3ccccc32)c1 | 1.4 | -15.0 | 9.0* | -5.0 | -0.1 | 18.8* | 14.3 | 11.8
CC1CCCCC1NC(=O)c1ccc(-n2cncn2)c([N+](=O)[O-])c1 (stereo not given) | -3.6 | -1.2 | 36.7* | 0.0 | 0.4 | 73.2* | -6.8 | 41.2*
O=C(Cn1c(/C=C/c2ccccc2)nc2ccccc21)Nc1ccc(F)cc1 | -351.7 | -4.0 | 32.1* | 3.8 | -365.6 | 55.2* | 7.7 | 39.5*
OCC[C@H]1C[C@H](O)[C@@H](O)[C@@]2(CCCO2)O1 | 3.0 | 0.9 | -0.2 | 0.3 | 2.7 | · | · | ·
Oc1ccc2c(c1)c1c3n2CCNC3CCC1 (stereo not given) | · | · | -0.4 | 0.8 | · | · | · | ·
COC(=O)c1cc2c(c3c4ccccc4n(S(C)(=O)=O)c13)C(=O)N(Cc1ccccc1)C2 | -15.5 | -4.0 | · | · | -14.3 | · | · | ·
COC(=O)C1=C(C)N(Cc2ccc(Br)cc2)C(=S)NC1c1cccc(F)c1 (stereo not given) | -0.5 | 9.0 | · | · | 3.3 | · | · | ·
O=C(NCc1cc(Cl)cc(Cl)c1)c1csc(COCCO)n1 | -0.8 | 0.7 | 43.2* | · | 6.9 | 66.0* | 6.4 | 43.8*
Cc1ccc2[nH]c3c(N4CCN(Cc5ccccc5)CC4)ncnc3c2c1 | -150.9 | -12.8 | 8.1* | 2.7 | -108.6 | 17.9* | 15.3* | 3.6
CCOC(=O)C(=O)N/N=C/c1ccc(F)cc1 | -5.2 | -1.1 | 0.6 | 0.2 | 0.5 | · | · | ·
COc1ccc(C=C(C#N)C(=O)c2ccccc2)cc1 | -22.7 | 7.5 | -0.5 | · | -10.3 | · | · | ·
CC(=O)c1cccc(NC(=O)CSc2nnc(C(C)N(C)C)n2Cc2ccccc2)c1 (stereo not given) | -7.3 | 1.6 | 5.6* | -1.4 | 0.1 | 2.0 | 3.4 | -3.3
O=C(CS(=O)(=O)c1ccccc1)Nc1ccc(Cl)cn1 | -3.8 | -1.9 | -0.1 | -0.6 | 2.2 | · | · | ·
CC(=O)NCCOc1nc(N(C)C)nc(N2CCOCC2)n1 | 1.5 | 1.2 | -0.8 | 0.6 | 3.5 | · | · | ·
